# Sampled rows, rich in hits. Any-hit rate of the full collection: about 2.1%.
# Wee1 degr inh = Wee1 degradation inhibitors, primary screen, cell-based, HeLa, Wee1K328M-luciferase, luminescence; Wee1-like protein kinase (Homo sapiens), P30291; reporter increase, % at 5 µM; AID 1321, 2008; 1.2% of 220,000 active; HeLa Luc-Wee1K328M stability; 100% = proteasome inhibitor MG132 effect;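 active = activation above the mean of all tested compounds plus 3 SD, set per screening run, cut at about 8.8% in these data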;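 note: cells exposed to compound for 20 h before luminescence read; 0% = DMSO alone and 100% = MG132 at 30 µM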
# Target sequence (P30291 whole entry K328M): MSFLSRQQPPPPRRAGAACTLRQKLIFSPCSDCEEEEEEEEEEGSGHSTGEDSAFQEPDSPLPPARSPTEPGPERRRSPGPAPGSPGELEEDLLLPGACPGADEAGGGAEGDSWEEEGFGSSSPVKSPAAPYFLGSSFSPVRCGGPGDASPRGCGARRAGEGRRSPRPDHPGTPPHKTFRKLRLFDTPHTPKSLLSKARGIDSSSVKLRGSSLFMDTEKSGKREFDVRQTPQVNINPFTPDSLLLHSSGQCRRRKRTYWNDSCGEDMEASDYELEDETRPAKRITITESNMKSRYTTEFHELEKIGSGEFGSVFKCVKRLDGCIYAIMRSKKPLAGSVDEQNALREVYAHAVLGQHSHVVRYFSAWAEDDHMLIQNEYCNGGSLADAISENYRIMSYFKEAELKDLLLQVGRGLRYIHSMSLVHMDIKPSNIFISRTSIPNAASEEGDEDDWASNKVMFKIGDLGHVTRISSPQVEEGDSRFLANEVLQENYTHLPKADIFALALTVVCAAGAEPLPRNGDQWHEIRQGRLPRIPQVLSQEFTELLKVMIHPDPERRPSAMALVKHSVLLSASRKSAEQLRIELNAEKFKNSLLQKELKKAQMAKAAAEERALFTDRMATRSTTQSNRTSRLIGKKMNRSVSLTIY
# TNF necrop inh = inhibitors of TNF-alpha triggered necroptosis, primary screen, cell-based, Jurkat FADD-/-, single concentration; 0.068% of 220,000 active; Jurkat FADD-/- TNF necroptosis rescue, ATP luminescence, 24 h; 0 = TNF only, 100 = no-TNF cells; AID 463075, 2010; activation (protection from cell death), % at 10 µM;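 active = activation, meaning protection from cell death, of at least 50% relative to plate controls; inactive = activation below 50%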;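 note: necroptosis triggered by 40 ng/mL TNF-alpha added together with compound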
# m-calpain inh = inhibitors of pig calpain II, primary screen, biochemical, fluorogenic peptide substrate, 1536-well; purified calpain II, 30 min; inhibition, % at 16 µM; 0.37% of 220,000 active;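 active = inhibition above about 50%, limit read from the data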
# L929 necroptosis = inhibitors of zVAD-triggered necroptosis, primary screen, L929 cells; 0.38% of 220,000 active; viability rescue, % at 10 µM; AID 1377, 2008; L929 zVAD necroptosis rescue, ATP luminescence, 24 h; with zVAD 60 µM;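 active = activation, scaled between plate controls, above about 75%, limit read from the data; inactive = activation under that limit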;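 note: 0% = zVAD with DMSO and 100% = DMSO alone without zVAD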
# Pf gametocyte = late stage P. falciparum gametocyte viability inhibitors, primary screen, ATP luminescence, HTS; P. falciparum stage V gametocytes, 24 h; inhibition, % at 10.9 µM; 0.065% of 150,000 active; AID 743093, 2013;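 active = inhibition above the mean plus 3 SD of compounds within the control limits, set per campaign, cut at about 38% in these data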;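 note: 0% = DMSO wells and 100% = medium only without gametocytes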
# RBBP9 inh = human RBBP9 inhibitors, primary screen, biochemical, fluorescence polarization, FP-Rh probe, HTS; Serine hydrolase RBBP9 (Homo sapiens), O75884; recombinant RBBP9; inhibition, % at 7.94 µM; 0.2% of 220,000 active; AID 1515, 2009;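 active = inhibition above the campaign mean of all tested compounds plus 3 SD, cut at about 14% in these data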;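 note: plate controls were DMSO wells with RBBP9 for no effect and wells lacking RBBP9 protein for full effect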
#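 System: RBBP9 protein / Buffer or medium: Tris/NaCl buffer pH 8.0 with 0.1% Pluronic / Probe or stimulus: Serine-hydrolase probe FP-Rh, 375 nM pre-mixing / Dosing: 7.94 µM single dose, 0.794% DMSO / Times: enzyme-compound preincubation 30 min, then probe labeling 45 min, 25 °C / Technique: fluorescence polarization (mP), excitation 525 nm, emission 598 nm / Replication: singlicate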
# zVAD death conf = inhibitors of zVAD-triggered necroptosis in L929, confirmation, L929 cells, duplicate runs; L929 zVAD-induced necroptosis rescue, ATP luminescence, 24 h; activation (protection from necroptosis), % at 10 µM; shares compounds with L929 necroptosis; 16% of 760 active;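 active = mean protection from necroptosis of at least 50% over duplicate tests; inactive = mean protection below 50%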;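 note: 0% = cells with zVAD alone and 100% = vehicle cells without zVAD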
# An asterisk follows results filed as active; . = no result given.
SMILES,Wee1 degr inh,TNF necrop inh,m-calpain inh,L929 necroptosis,Pf gametocyte,RBBP9 inh,zVAD death conf
O=C(CNS(=O)(=O)c1ccccc1)Nc1ccc(C(F)(F)F)cc1,1.2,-0.3,-28.0,0.3,-3.2,-8.1,.
COc1ccc2c(C)nc(Nc3nc(C)c(C)c(=O)[nH]3)nc2c1,2.1,-19.2,-33.9,113.0*,7.5,8.2,0.6
COc1ccccc1NC(=O)/C(=N/OCc1ccc(C#N)cc1)C(C)=O,-2.5,-1.1,-12.2,75.9*,-5.2,6.9,0.9
COC(C(=O)Nc1ccc(F)cc1F)c1ccccc1 (stereo not drawn),0.8,96.8*,-25.5,83.2*,.,2.8,40.2
CCOC(=O)c1ccc(NC(=O)CC2S/C(=N/N=C/c3c[nH]c4ccccc34)NC2=O)cc1 (stereo not drawn),4.5,2.3,-30.3,0.2,.,9.0,.
O=C(OCn1ncc(Cl)c(Cl)c1=O)c1ccccc1Cl,2.2,9.0,-3.8,101.8*,5.5,-6.2,64.2*
CCOc1cc(-c2cc(-c3ccc(C)cc3)nc(N)c2C#N)ccc1O,-0.7,-8.0,-5.1,-0.2,-3.8,-6.0,.
CCn1c(SCc2ccc(C)cc2)nnc1C1CCN(S(=O)(=O)c2ccc(OC)cc2)CC1,1.4,-5.3,2.8,-0.5,-1.9,-0.9,.
Cc1ccccc1Nc1nc(N)nc(CSc2n[nH]c(N)n2)n1,-1.1,5.2,-6.0,1.5,-6.9,-4.4,.
COc1ccc(C(=O)Nc2nccs2)cc1OC,0.8,29.7,25.9,80.1*,-46.6,-5.2,46.2
CC1CCc2nc(NC(=O)C3CC3)sc2C1 (stereo not drawn),1.0,-0.1,-3.0,78.0*,17.1,1.2,29.1
Cc1ccc(NC(=O)COc2ccc(-c3nnco3)cc2)cc1S(=O)(=O)N1CCOCC1,-1.4,-0.1,-14.2,78.4*,-7.5,-6.3,2.5
CC1=C(C(=O)OCC2CCCO2)C(c2ccc(C)o2)C2=C(CC(c3ccc(F)cc3)CC2=O)N1 (stereo not drawn),-1.4,-1.0,13.9,-0.4,.,-5.9,.
CCOC(=O)/C=C1\Nc2ccccc2OC1=O,-0.9,9.5,1.8,94.0*,-15.5,9.7,2.7
O=c1[nH][nH]cc1C=Nc1ccccc1O,-0.6,8.3,19.9,75.2*,.,-8.2,12.5
C/C(=N\NC(=O)c1ccc(NS(=O)(=O)c2cccs2)cc1)c1ccc(C(C)(C)C)cc1,-2.4,7.5,-72.2,82.4*,3.1,-9.3,5.8
O=c1[nH][nH]cc1C=Nc1ccccc1Cl,-0.7,-0.3,-18.8,1.8,-7.1,-0.3,.
COc1ccc(NC(=O)Nc2ccc(OC)cc2)cc1,-0.6,0.6,-40.0,11.4,.,-8.5,.
COc1ccc(N/N=C(/C(N)=O)C2=NC(C)(C)Cc3ccccc32)cc1,-2.1,1.8,-2.0,75.6*,-5.8,1.9,39.4
O=C(COC(=O)c1ccc(O)cc1)Nc1ccc(OC(F)F)cc1,-0.8,1.7,-4.6,76.7*,16.0,-8.7,35.9
COc1ccc(-c2nn(-c3ccccc3)cc2C(=O)NC(=S)Nc2cc(Cl)ccc2Cl)cc1,-2.0,1.5,-21.0,0.1,9.6,3.5,.
CN(c1ccccc1N(C)S(=O)(=O)c1ccccc1)S(=O)(=O)c1ccccc1,.,.,.,.,-11.6,.,.
O=C(c1ccco1)N1CCN(C(=O)c2ccc(COc3ccc(Cl)cc3Cl)o2)CC1,-0.6,-10.7,.,86.4*,-2.6,0.7,34.8
Cc1ccc(C(=O)Nc2cccc(C(F)(F)F)c2)cc1NC(=O)c1nccn1C,.,3.9,-170.9,81.8*,-20.3,.,10.2
Cn1c(C(=O)Nc2ccccc2)cc2sccc21,6.4,-1.6,-12.1,0.0,.,-5.2,.
SMILES,Wee1 degr inh,TNF necrop inh,m-calpain inh,L929 necroptosis,Pf gametocyte,RBBP9 inh,zVAD death conf
O=C(c1cccs1)n1nc(-c2ccccc2)nc1NCc1ccco1,0.1,-0.9,-3.0,0.6,.,-2.6,.
COc1ccc(/C=C2\N=C(SC)NC2=O)cc1,2.4,64.3*,4.2,90.7*,.,-15.6,76.9*
O=C1OC(c2ccccc2)=C/C1=C/N1CCOCC1,1.3,-1.2,-8.9,-0.9,-5.4,-1.6,.
COc1cc(-c2cc(=O)c3c(O)c(OC)c(OC)cc3o2)cc(OC)c1O,.,-16.2,-22.7,77.3*,.,.,9.9
O=C(COc1ccc(Cl)cc1Cl)NCCC1=CCCCC1,0.0,-1.9,-0.9,0.1,-9.4,-5.6,.
CC(C)SCC(=O)Nc1ncc2c(n1)-c1ccccc1CC2,2.8,-0.6,-152.0,4.5,.,-3.3,.
Cc1ccnc(NC(=O)Nc2ccc3c(c2)OCO3)c1,7.7,1.1,-15.9,84.9*,13.0,-5.4,1.7
Cc1sc(NC(=O)Nc2ccccc2)c(C(N)=O)c1C,5.1,0.6,22.0,76.6*,-3.1,-5.0,0.9
CCOc1ccc2noc3c2c1C(=O)c1ccccc1-3,8.0,-6.5,-7.4,7.2,.,13.7,.
O=C(OCn1ncc(Cl)c(Cl)c1=O)c1ccc(F)cc1,3.1,-24.6,20.3,78.1*,.,1.0,53.1*
NS(=O)(=O)c1ccc(NC(=O)c2ccc(-c3ccccc3)cc2)cc1,-0.2,1.9,-124.1,1.7,-13.9,-9.9,.
CC(C)(C)c1ccc(-c2nc(C#N)c(NCc3cccnc3)o2)cc1,-0.1,2.0,-42.5,78.3*,-20.3,-2.4,10.1
Cc1ccc(NC(=O)COc2ncnc3ccccc23)cc1S(=O)(=O)N1CCOCC1,-3.5,1.4,-4.0,0.3,-15.7,-4.9,.
COCC(=O)n1nc(-c2ccccc2)nc1NCc1cccs1,13.6*,3.1,-2.0,81.6*,-15.6,-7.4,17.6
Cn1nc(C(C)(C)C)cc1NC(=O)Nc1cc(Cl)cc(Cl)c1,-0.7,22.1,16.0,94.0*,-13.2,-8.5,92.6*
Cc1ccsc1-c1nc(CN(C)C(C2CC2)C2CC2)c(C)o1,-5.5,2.6,-15.9,-1.6,-18.6,-2.0,.
CN(C)c1ccc(C(=O)NNC(=O)Nc2ccccc2)cc1,-3.0,1.3,19.1,4.9,4.8,3.7,.
COc1cc(/C=N\Nc2nc3ccccc3[nH]2)cc(OC)c1OC,-4.5,14.9,22.2,81.2*,.,6.3,48.1
CCc1c(C)nc(Nc2nc(C)c3ccc(OC)cc3n2)[nH]c1=O,6.0,-3.0,-145.3,4.7,-1.0,0.8,.
CC(C)(C)NC(=S)NCc1ccncc1,4.5,0.3,-13.5,-0.5,8.3,-1.4,.
Cc1cc(C(=O)Cn2nc(C(=O)O)c3ccccc3c2=O)c(C)n1CCc1ccc(Cl)cc1,-0.3,-3.5,-128.9,77.9*,19.4,-8.0,8.1

# Assay outcomes: PubChem BioAssay, several laboratories
